Assay results reported in ChEMBL document CHEMBL5303300, “EUbOPEN Chemogenomics Library - Multiplex” (2023).
“And” between values parts separate entries of the source, which are not always exact repeats. Equal values may be shown once.

Test system: Fibroblast
Experiment: Multiplex assay against human fibroblast
Assay type: toxicity, cell-based
Settings: number of replicates 2
In short: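 Cells stained live at seeding with Hoechst33342, BioTracker Green Microtubule Cytoskeleton Dye, MitoTracker Red and Annexin V Alexa Fluor 680 were imaged on a CQ1 microscope at 37°C and 5% CO2 after compound addition. Their classification by CellPathfinder machine-learning gating ran from Hoechst high-intensity objects versus normal cells, to healthy, pyknosed or fragmented nuclei among normal cells, to mitotic or apoptotic among pyknosed cells. Tubulin, mitochondrial-mass and membrane-permeability phenotypes are per cents of healthy-nucleus cells.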

[1] = 12 h, 1 µM, compound concentration 1 uM
[2] = 12 h, 10 µM, compound concentration 10 uM
[3] = 24 h, 1 µM, compound concentration 1 uM
[4] = 24 h, 10 µM, compound concentration 10 uM
[5] = 48 h, 1 µM, compound concentration 1 uM
[6] = 48 h, 10 µM, compound concentration 10 uM

Question: For `COc1ncc(-c2cc(-c3ncc(CN4C[C@@H](C)O[C@@H](C)C4)o3)c3cn[nH]c3c2)cc1NS(C)(=O)=O`, which “Population Apoptotic (%)” value [1] is on record?
Answer: 48%

Question: And the “Population Fragmented Nuclei (%)” value [1]?
Answer: 7% and 8%

Question: And the “Population Healthy Nuclei (%)” value [1]?
Answer: 77% and 70%

Question: And the “Population Hoechst High Intensity Objects (%)” value [1]?
Answer: 0%

Question: And the “Population Membrane Permeable-Phenotype (%)” value [1]?
Answer: 5% and 10%

Question: What about the “Population Mitochondria Different-Phenotype (%)” value [1] of the same molecule?
Answer: 0%

Question: And the “Population Mitotic Cells (%)” value [1]?
Answer: 51%

Question: What about the “Population Normal (%)” value [1] of the same molecule?
Answer: 100%

Question: What about the “Population Pyknosed Nuclei (%)” value [1] of the same molecule?
Answer: 14% and 21%

Question: And the “Population Tubulin-Different-Phenotype (%)” value [1]?
Answer: 13% and 11%

Question: What about the “Total Cell Count” value [1] of the same molecule?
Answer: 228 and 199

Question: What about the “Population Apoptotic (%)” value [2] of the same molecule?
Answer: 30% and 51%

Question: And the “Population Fragmented Nuclei (%)” value [2]?
Answer: 4% and 11%

Question: What about the “Population Healthy Nuclei (%)” value [2] of the same molecule?
Answer: 59% and 66%

Question: What about the “Population Hoechst High Intensity Objects (%)” value [2] of the same molecule?
Answer: 0%

Question: What about the “Population Membrane Permeable-Phenotype (%)” value [2] of the same molecule?
Answer: 10% and 9%

Question: And the “Population Mitochondria Different-Phenotype (%)” value [2]?
Answer: 3% and 5%

Question: What about the “Population Mitotic Cells (%)” value [2] of the same molecule?
Answer: 69% and 48%

Question: And the “Population Normal (%)” value [2]?
Answer: 100%

Question: And the “Population Pyknosed Nuclei (%)” value [2]?
Answer: 35% and 22%

Question: And the “Population Tubulin-Different-Phenotype (%)” value [2]?
Answer: 40% and 37%

Question: What about the “Total Cell Count” value [2] of the same molecule?
Answer: 129 and 148

Question: What about the “Population Apoptotic (%)” value [3] of the same molecule?
Answer: 51% and 60%

Question: And the “Population Fragmented Nuclei (%)” value [3]?
Answer: 6% and 9%

Question: And the “Population Healthy Nuclei (%)” value [3]?
Answer: 79% and 67%

Question: What about the “Population Hoechst High Intensity Objects (%)” value [3] of the same molecule?
Answer: 0%

Question: And the “Population Membrane Permeable-Phenotype (%)” value [3]?
Answer: 5% and 11%

Question: What about the “Population Mitochondria Different-Phenotype (%)” value [3] of the same molecule?
Answer: 0%

Question: And the “Population Mitotic Cells (%)” value [3]?
Answer: 48% and 39%

Question: What about the “Population Normal (%)” value [3] of the same molecule?
Answer: 100% and 99%

Question: And the “Population Pyknosed Nuclei (%)” value [3]?
Answer: 13% and 23%

Question: And the “Population Tubulin-Different-Phenotype (%)” value [3]?
Answer: 9% and 13%

Question: What about the “Total Cell Count” value [3] of the same molecule?
Answer: 224 and 204

Question: And the “Population Apoptotic (%)” value [4]?
Answer: 55% and 66%

Question: What about the “Population Fragmented Nuclei (%)” value [4] of the same molecule?
Answer: 6% and 11%

Question: What about the “Population Healthy Nuclei (%)” value [4] of the same molecule?
Answer: 62% and 71%

Question: What about the “Population Hoechst High Intensity Objects (%)” value [4] of the same molecule?
Answer: 0%

Question: What about the “Population Membrane Permeable-Phenotype (%)” value [4] of the same molecule?
Answer: 0% and 6%

Question: And the “Population Mitochondria Different-Phenotype (%)” value [4]?
Answer: 3% and 4%

Question: And the “Population Mitotic Cells (%)” value [4]?
Answer: 45% and 33%

Question: What about the “Population Normal (%)” value [4] of the same molecule?
Answer: 100%

Question: What about the “Population Pyknosed Nuclei (%)” value [4] of the same molecule?
Answer: 31% and 17%

Question: What about the “Population Tubulin-Different-Phenotype (%)” value [4] of the same molecule?
Answer: 30% and 25%

Question: What about the “Total Cell Count” value [4] of the same molecule?
Answer: 128 and 157

Question: And the “Population Apoptotic (%)” value [5]?
Answer: 69% and 60%

Question: And the “Population Fragmented Nuclei (%)” value [5]?
Answer: 12% and 10%

Question: What about the “Population Healthy Nuclei (%)” value [5] of the same molecule?
Answer: 77% and 74%

Question: And the “Population Hoechst High Intensity Objects (%)” value [5]?
Answer: 0%

Question: And the “Population Membrane Permeable-Phenotype (%)” value [5]?
Answer: 2% and 7%

Question: What about the “Population Mitochondria Different-Phenotype (%)” value [5] of the same molecule?
Answer: 0%

Question: What about the “Population Mitotic Cells (%)” value [5] of the same molecule?
Answer: 30% and 40%

Question: What about the “Population Normal (%)” value [5] of the same molecule?
Answer: 100% and 99%

Question: What about the “Population Pyknosed Nuclei (%)” value [5] of the same molecule?
Answer: 9% and 14%

Question: What about the “Population Tubulin-Different-Phenotype (%)” value [5] of the same molecule?
Answer: 4% and 11%

Question: And the “Total Cell Count” value [5]?
Answer: 235 and 206

Question: And the “Population Apoptotic (%)” value [6]?
Answer: 70% and 78%

Question: What about the “Population Fragmented Nuclei (%)” value [6] of the same molecule?
Answer: 5% and 13%

Question: And the “Population Healthy Nuclei (%)” value [6]?
Answer: 64% and 67%

Question: What about the “Population Hoechst High Intensity Objects (%)” value [6] of the same molecule?
Answer: 0%

Question: And the “Population Membrane Permeable-Phenotype (%)” value [6]?
Answer: 4% and 5%

Question: What about the “Population Mitochondria Different-Phenotype (%)” value [6] of the same molecule?
Answer: 4% and 1%

Question: What about the “Population Mitotic Cells (%)” value [6] of the same molecule?
Answer: 30% and 21%

Question: And the “Population Normal (%)” value [6]?
Answer: 100% and 99%

Question: What about the “Population Pyknosed Nuclei (%)” value [6] of the same molecule?
Answer: 29% and 19%

Question: What about the “Population Tubulin-Different-Phenotype (%)” value [6] of the same molecule?
Answer: 39% and 28%

Question: And the “Total Cell Count” value [6]?
Answer: 134 and 167
